Measured values: publication PMC7077758 (The Journal of organic chemistry, 2019)

Test: Thiol reactivity assay
Type: physicochemical
Conditions: room temperature, 1H NMR
Method in brief: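 Dehydroamino-acid peptide (typically 0.010–0.015 mmol) in DMSO-d6 with 1,3,5-trimethoxybenzene as internal standard, treated with 2 equiv cysteamine added from a freshly prepared 0.5 M stock in DMSO-d6. 1H NMR spectra were recorded over time, and loss of starting peptide was quantified from diagnostic signals against the internal standard. Peptides unreactive at room temperature were heated stepwise to 60, 80 and 100 °C.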

C=C1CCOC1=O [α-methylene-γ-butyrolactone]
time to complete consumption of the electrophile by cysteamine: ≤ 5 min
